Laboratory results taken from ChEMBL document CHEMBL5150043, “Discovery of Anthranilic Acid Derivatives as Difluoromethylornithine Adjunct Agents That Inhibit Far Upstream Element Binding Protein 1 (FUBP1) Function” (J Med Chem, 2022).

How the values were obtained:
CHO-K1 [1] = experiment: Cytotoxicity against chinese hamster CHO-K1 cells assessed as decrease in cell viability measured after 48 hrs by ATPlite assay; type: toxicity, cell-based, Cricetulus griseus; conditions: cho-k1, 48 h
How it was run: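 CHO-K1 cells dosed alone in 384-well format in parallel with Assays 1 and 2; MTC taken as highest concentration giving ≥90% relative growth versus untreated control; typical error ±10% (n = 3).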

CHO-K1 [2] = experiment: Inhibition of spermidine uptake in chinese hamster CHO-K1 cells assessed as decrease in cell growth by measuring cellular ATP content measured after 48 hrs in presence of DFMO and spermidine by ATPlite assay; conditions: Cricetulus griseus, CHO-K1, 48 h
[3] = Inhibition of spermidine uptake chinese hamster CHO-K1 cells assessed as decrease in cell growth by measuring cellular ATP content measured after 48 hrs in presence of DFMO and spermidine by ATPlite assay; type: functional, cell-based; conditions: Cricetulus griseus, CHO-K1, 48 h
L3.6pl = experiment: Cytotoxicity against human L3.6pl cells assessed as cell viability measured after 72 hrs by ATPlite assay; type: toxicity, cell-based
How it was run: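 L3.6pl human pancreatic cancer cells in 96-well format were exposed to compound alone for 72 h. Growth was expressed relative to an untreated control. MTC is the highest concentration with relative growth still >90%. […] Data come from two or more experiments, each run in triplicate (n ≥ 6).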

[4] = Cytotoxicity against human L3.6pl cells assessed as inhibition of cell growth measured after 72 hrs by ATPlite assay; type: toxicity, cell-based

SMILES	MTC (CHO-K1 [1]) [µM]	EC50 (CHO-K1 [2]) [µM]	EC50 [3] [µM]	MTC (L3.6pl) [µM]	IC50 at 72 h [4] [µM]
O=C(Nc1ccc(N2CCN(c3ccccc3F)CC2)c(C(=O)O)c1)c1ccc(Cl)cc1	> 40	> 40	–	–	–
Cc1ccc(CC(=O)Nc2ccc(N3CCN(c4ccccc4Cl)CC3)cc2C(=O)O)cc1	> 40	32	16	–	–
Cc1ccc(C)c(N2CCN(c3ccc(NC(=O)c4ccc(Cl)cc4)cc3C(=O)O)CC2)c1	> 40	> 40	–	–	–
COc1ccc(C(=O)Nc2ccc(N3CCN(c4ccccc4F)CC3)cc2C(=O)O)cc1	25	33	–	–	–
Cc1cccc(N2CCN(c3ccc(NC(=O)c4ccccc4F)cc3C(=O)O)CC2C)c1 (centres undefined)	> 40	> 40	–	–	–
COc1ccc(C(=O)Nc2ccc(N3CCN(c4cccc(C)c4)CC3)cc2C(=O)O)cc1	22	16	> 40	–	–
COc1ccc(C(=O)Nc2ccc(N3CCN(c4cccc(Cl)c4)CC3)cc2C(=O)O)cc1	20	17	–	–	–
COc1ccccc1C(=O)Nc1ccc(N2CCN(Cc3ccccc3)CC2)cc1C(=O)O	> 40	> 40	> 40	10	> 10
CCN(CC)C(=O)CN1CCN(c2ccc(NC(=O)c3ccc(OC)cc3)c(C(=O)O)c2)CC1	28	> 40	> 40	–	–
Cc1ccccc1C(=O)Nc1ccc(N2CCN(c3cc(Cl)ccc3C)CC2)c(C(=O)O)c1	> 40	> 40	> 40	–	–
COC(=O)c1cc(N2CCN(c3cc(Cl)ccc3C)CC2)ccc1NC(=O)c1ccc(OC)cc1OC	> 40	> 40	> 40	–	–
COc1ccccc1N1CCN(c2ccc(NC(=O)c3ccccc3Cl)c(C(=O)O)c2)CC1	36	26	16	–	–
COc1ccccc1N1CCN(c2ccc(NC(=O)c3ccccc3-c3cccs3)cc2C(=O)O)CC1	> 40	27	> 40	–	–
COc1ccc(C(=O)Nc2ccc(N3CCCN(c4ncccn4)CC3)cc2C(=O)O)cc1	> 40	–	12	25	> 30
COc1ccc(N2CCN(c3ccc(NC(=O)C4CCCCC4)cc3C#N)CC2)cc1	17	23	> 40	–	–
COc1ccccc1N1CCN(c2ccc(NC(=O)c3ccccc3)cc2C(=O)O)CC1	> 40	> 40	–	–	–
COc1ccccc1C(=O)Nc1ccc(N2CCN(C(=O)c3ccccn3)CC2)cc1C(=O)O	> 40	> 40	> 40	10	> 10
CCOc1ccccc1N1CCN(c2ccc(NC(=O)c3ccc(OC)cc3)c(C(=O)O)c2)CC1	37	20	–	10	> 20
COc1ccccc1N1CCN(c2ccc(N3C(=O)CCC3=O)cc2[N+](=O)[O-])CC1	27	30	–	–	–
COc1ccc(C(=O)Nc2ccc(N3CCC(C(N)=O)CC3)cc2C(=O)O)cc1	22	> 40	> 40	–	–
COC(=O)c1cc(N2CCN(c3cc(Cl)ccc3C)CC2)ccc1NC(=O)c1ccc(OC)cc1	> 40	> 40	> 40	–	–
Cc1ccc(C(=O)Nc2ccc(N3CCN(c4cc(Cl)ccc4C)CC3)c(C(=O)O)c2)cc1	12	5	–	–	–

SMILES	MTC (CHO-K1 [1]) [µM]	EC50 (CHO-K1 [2]) [µM]	EC50 [3] [µM]	MTC (L3.6pl) [µM]	IC50 at 72 h [4] [µM]
Cc1cccc(N2CCN(c3ccc(NC(=O)c4cccc(Cl)c4)c(C(=O)O)c3)CC2)c1C	10	8	–	–	–
O=C(Nc1ccc(N2CCN(C3CCCCC3)CC2)cc1C(=O)O)c1ccc(F)cc1	> 40	> 40	–	–	–
COc1ccccc1C(=O)Nc1ccc(N2CCN(c3cccc(C)c3C)CC2)cc1C(=O)O	28	23	2	8	22.9
COc1ccc(C(=O)Nc2ccc(N3CCC(N4CCCCC4)CC3)cc2C(=O)O)cc1	> 40	> 40	–	–	–
COc1ccc(C(=O)Nc2ccc(N3CCN(c4cc(Cl)ccc4C)CC3)c(C(=O)O)c2)cc1	14	5	–	–	–
CCOC(=O)N1CCN(c2ccc(NC(=O)c3ccc(OC)cc3)c(C(=O)O)c2)CC1	34	> 40	> 40	–	–
COC(=O)c1cc(CN2CCN(c3ccccn3)CC2)ccc1NC(=O)c1ccccc1OC	> 20	> 20	> 20	–	–
COc1ccc(C(=O)Nc2ccc(N3CCN(c4cc(Cl)ccc4C)CC3)cc2C(=O)O)c(OC)c1	> 40	> 40	> 40	40	61.6
COc1ccccc1C(=O)Nc1ccc(N2CCC(c3ccccc3)CC2)cc1C(=O)O	> 40	21	18	9	46.3
COc1ccc(C(=O)Nc2ccc(N3CCN(c4ccc(C(C)=O)cc4)CC3)cc2C(=O)O)cc1	20	21	> 40	–	–
COc1ccc(C(=O)Nc2ccc(N3CCC(c4cccc(C)c4)C3)cc2C(=O)O)cc1 (centres undefined)	> 40	> 40	> 40	25	39.9
COc1ccc(CC(=O)Nc2ccc(N3CCN(c4cc(Cl)ccc4C)CC3)cc2C(=O)O)cc1	24	25	32	–	–
COc1ccc(C(=O)Nc2ccc(N3CCN(c4ccc(OC)cc4)CC3)cc2C(=O)O)cc1	> 40	> 40	> 40	–	–
COCCNC(=O)CN1CCN(c2ccc(NC(=O)c3ccc(OC)cc3)c(C(=O)O)c2)CC1	> 40	> 40	–	–	–
COc1ccccc1C(=O)Nc1ccc(N2CCN(Cc3ccccn3)CC2)cc1C(=O)O	> 40	10	–	10	> 100
Cc1ccc(C)c(N2CCN(c3ccc(N4C(=O)CC(c5ccccc5)C4=O)cc3[N+](=O)[O-])CC2)c1 (centres undefined)	32	27	–	–	–
COc1ccccc1C(=O)Nc1ccc(N2CCN(c3ccccn3)CC2)cc1C(=O)O	21	–	4	2	> 100
COC(=O)c1cc(N2CCN(c3cc(Cl)ccc3C)CC2)ccc1NC(=O)c1ccccc1OC	> 40	> 40	> 40	–	–
Cc1cccc(N2CCN(c3ccc(NC(=O)c4ccccc4Cl)c(C(=O)O)c3)CC2)c1C	26	22	–	–	–
COc1ccc(C(=O)Nc2ccc(N3CCN(C4CCCCC4)CC3)cc2C(=O)O)cc1	> 40	> 40	–	–	–
COc1ccccc1C(=O)Nc1ccc(N2CCN(c3ccccn3)CC2)cc1	14	> 40	> 40	10	> 10
COc1ccc(C(=O)Nc2ccc(N3CCN(c4ccccc4)CC3)cc2C(=O)O)cc1	17	15	> 40	–	–
